ChEMBL document CHEMBL4052819 (2017)
In brackets after ≈: the same amount, converted by molar mass. Non-standard residues stand in square brackets, D forms with d. Residues, ends and D or L forms follow the SMILES beside them. *: point of attachment. Decanoyl = CCCCCCCCCC(=O)*; Heptanoyl = CCCCCCC(=O)*; Dab = NCC[C@H](N)C(=O)O

What was measured:
Acinetobacter baumannii [1] = test: Potentiation of rifampicin-mediated antibacterial activity against Acinetobacter baumannii ATCC 19606 assessed as rifampicin MIC at 2 ug/ml by checkerboard method (reference value: 16 ug/ml); type: functional; conditions: ATCC 19606 = CIP 70.34 = JCM 6841
Acinetobacter baumannii [2] = test: Antibacterial activity against Acinetobacter baumannii ATCC 19606 after 18 to 20 hrs by broth microdilution method; type: functional; conditions: ATCC 19606 = CIP 70.34 = JCM 6841
Klebsiella pneumoniae [3] = test: Potentiation of rifampicin-mediated antibacterial activity against Klebsiella pneumoniae ATCC 13883 assessed as rifampicin MIC at 2 ug/ml by checkerboard method (reference value: 16 ug/ml); type: functional
Escherichia coli [4] = test: Antibacterial activity against Escherichia coli ATCC 25922 after 18 to 20 hrs by broth microdilution method; type: functional
Method in brief: (§1)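 Broth microdilution in tryptic soy broth: 2-fold dilutions mixed 1:1 with ~1.5 × 10^5 CFU/mL inoculum, final 0.5–32 μg/mL; 37 °C, 18–20 h. MIC taken as lowest concentration giving no visible growth. At least three independent experiments, one replicate each.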

Klebsiella pneumoniae [5] = test: Potentiation of rifampicin-mediated antibacterial activity against Klebsiella pneumoniae ATCC 13883 assessed as decrease in rifampicin MIC at 2 ug/ml by checkerboard method relative to control; type: functional
Acinetobacter baumannii [6] = test: Potentiation of rifampicin-mediated antibacterial activity against Acinetobacter baumannii ATCC 19606 assessed as decrease in rifampicin MIC at 4 ug/ml by checkerboard method relative to control; type: functional, ATCC 19606 = CIP 70.34 = JCM 6841
Staphylococcus aureus [7] = test: Antibacterial activity against Staphylococcus aureus ATCC 29213 after 18 to 20 hrs by broth microdilution method; type: functional; method in brief: as §1
Enterococcus faecium [8] = test: Antibacterial activity against Enterococcus faecium ATCC 19434 after 18 to 20 hrs by broth microdilution method; type: functional; method in brief: as §1
Klebsiella pneumoniae [9] = test: Antibacterial activity against Klebsiella pneumoniae ATCC 13883 after 18 to 20 hrs by broth microdilution method; type: functional
Pseudomonas aeruginosa [10] = test: Antibacterial activity against Pseudomonas aeruginosa ATCC 27853 after 18 to 20 hrs by broth microdilution method; type: functional; method in brief: as §1
Staphylococcus aureus [11] = test: Antibacterial activity against methicillin-resistant Staphylococcus aureus ATCC 43300 after 18 to 20 hrs by broth microdilution method; type: functional
Method in brief: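 Broth microdilution in tryptic soy broth: 2-fold dilutions mixed 1:1 with ~1.5 × 10^5 CFU/mL bacterial suspension in TSB, final 0.5–32 μg/mL, 37 °C for 18–20 h. MIC = lowest concentration with no visible growth. At least three independent experiments, one replicate each.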

Acinetobacter baumannii [12] = test: Bactericidal activity against Acinetobacter baumannii ATCC 19606; type: functional; conditions: ATCC 19606 = CIP 70.34 = JCM 6841, read-out: MBC99.9
Method in brief: (§2)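 MBC from MIC plates at end point: 50 μL from each well with no visible growth plated on tryptic soy agar and counted. MBC taken as lowest concentration giving ≥99.9% fall in viable count relative to initial inoculum. Three independent experiments, one replicate each.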

Enterococcus faecium [13] = test: Bactericidal activity against Enterococcus faecium ATCC 19434; type: functional; conditions: read-out: MBC99.9; method in brief: as §2
Staphylococcus aureus [14] = test: Bactericidal activity against methicillin-resistant Staphylococcus aureus ATCC 43300; type: functional; conditions: read-out: MBC99.9
Method in brief: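 MBC taken at the end of the MIC test: 50 μL from each well without visible growth plated on tryptic soy agar. MBC = lowest concentration giving ≥99.9% reduction in viable cells relative to the initial inoculum. Three independent experiments, one replicate each.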

Klebsiella pneumoniae [15] = test: Bactericidal activity against Klebsiella pneumoniae ATCC 13883; type: functional; conditions: read-out: MBC99.9; method in brief: as §2
Escherichia coli [16] = test: Bactericidal activity against Escherichia coli ATCC 25922; type: functional; conditions: read-out: MBC99.9; method in brief: as §2
Escherichia coli [17] = test: Antibacterial activity against Escherichia coli ATCC 25922 after 18 to 20 hrs in presence of 95% serum by broth microdilution method; type: functional
Method in brief: (§3)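 Same microdilution with human serum as medium: compound 2-fold diluted in 100% serum, mixed 1:1 with 90% serum holding ~1.5 × 10^5 CFU/mL, giving 95% serum and final 0.5–64 μg/mL. MIC read as no visible growth after incubation as for the broth test.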

Staphylococcus aureus [18] = test: Antibacterial activity against Staphylococcus aureus ATCC 29213 after 18 to 20 hrs in presence of 95% serum by broth microdilution method; type: functional; method in brief: as §3
Pseudomonas aeruginosa [19] = test: Bactericidal activity against Pseudomonas aeruginosa ATCC 27853; type: functional; conditions: read-out: MBC99.9; method in brief: as §2
Staphylococcus aureus [20] = test: Bactericidal activity against Staphylococcus aureus ATCC 29213; type: functional; conditions: read-out: MBC99.9; method in brief: as §2

For `CCCCCCCCCC(=O)N[C@@H](CCN)C(=O)N[C@H](C(=O)N[C@H](C(=O)N[C@H](CC(C)C)C(=O)N[C@@H](CC(C)C)C(=O)N[C@@H](CCN)C(=O)N[C@@H](C(=O)N[C@@H](CC(C)C)C(=O)N[C@@H](CO)C(N)=O)C(C)C)[C@@H](C)O)[C@@H](C)CC` (Decanoyl-[Dab]IT[dL]L[Dab][dV]LS-NH2), the MIC (Acinetobacter baumannii [1]) was > 0.125 µg/mL, the MIC (Acinetobacter baumannii [2]) was > 32 µg/mL and the MIC (Klebsiella pneumoniae [3]) was > 0.125 µg/mL. For the same compound, the MIC (Escherichia coli [4]) was > 32 µg/mL, the “fold change (FC)” value (Klebsiella pneumoniae [5]) was <8 and the “fold change (FC)” value (Acinetobacter baumannii [6]) was <128. The MIC (Staphylococcus aureus [7]) was > 32 µg/mL, the MIC (Enterococcus faecium [8]) was ≥ 32 µg/mL and the MIC (Klebsiella pneumoniae [9]) was > 32 µg/mL. The MIC (Pseudomonas aeruginosa [10]) was > 32 µg/mL and the MIC (Staphylococcus aureus [11]) was > 32 µg/mL.
In the case of `CCCCCCC(=O)N[C@@H](CCN)C(=O)N[C@H](C(=O)N[C@@H](CCN)C(=O)N[C@H](Cc1ccccc1)C(=O)N[C@@H](CC(C)C)C(=O)N[C@@H](CCN)C(=O)N[C@@H](C(=O)N[C@@H](CC(C)C)C(=O)N[C@@H](CO)C(N)=O)C(C)C)C(C)C` (Heptanoyl-[Dab]V[Dab][dF]L[Dab][dV]LS-NH2), the MIC (Acinetobacter baumannii [1]) is reported as 0.125 µg/mL, the MIC (Acinetobacter baumannii [2]) is reported as > 32 µg/mL and the MIC (Klebsiella pneumoniae [3]) is reported as 0.0156 µg/mL. The MIC (Escherichia coli [4]) was 16 µg/mL (≈ 14.7 µM), the “fold change (FC)” value (Klebsiella pneumoniae [5]) was 4096 and the “fold change (FC)” value (Acinetobacter baumannii [6]) was 256 - 512. The MIC (Staphylococcus aureus [7]) was > 32 µg/mL, the MIC (Enterococcus faecium [8]) was > 32 µg/mL and the MIC (Klebsiella pneumoniae [9]) was > 32 µg/mL. The MIC (Pseudomonas aeruginosa [10]) was 16 µg/mL (≈ 14.7 µM) and the MIC (Staphylococcus aureus [11]) was > 32 µg/mL.
With `CCCCCCC(=O)N[C@@H](CCN)C(=O)N[C@@H](Cc1ccccc1)C(=O)N[C@@H](CCN)C(=O)N[C@H](Cc1ccccc1)C(=O)N[C@@H](CC(C)C)C(=O)N[C@@H](CCN)C(=O)N[C@@H](C(=O)N[C@@H](CC(C)C)C(=O)N[C@@H](CO)C(N)=O)C(C)C` (Heptanoyl-[Dab]F[Dab][dF]L[Dab][dV]LS-NH2) the MIC (Acinetobacter baumannii [2]) was 32 µg/mL (≈ 28.2 µM), the MIC (Escherichia coli [4]) was 1 to 4 µg/mL (≈ 0.88 to 3.52 µM) and the MIC (Staphylococcus aureus [7]) was ≥ 32 µg/mL. The MIC (Enterococcus faecium [8]) was > 32 µg/mL, the MIC (Klebsiella pneumoniae [9]) was 8 µg/mL (≈ 7.04 µM) and the MIC (Pseudomonas aeruginosa [10]) was 2 to 4 µg/mL (≈ 1.76 to 3.52 µM). The MIC (Staphylococcus aureus [11]) was 32 µg/mL (≈ 28.2 µM).
In the case of `CCCCCCC(=O)N[C@@H](CCN)C(=O)N[C@H](C(=O)N[C@@H](CCN)C(=O)N[C@H](Cc1ccccc1)C(=O)N[C@@H](CC(C)C)C(=O)N[C@@H](CCN)C(=O)N[C@@H](C(=O)N[C@@H](CC(C)C)C(=O)N[C@@H](CO)C(N)=O)C(C)C)[C@@H](C)CC` (Heptanoyl-[Dab]I[Dab][dF]L[Dab][dV]LS-NH2), the MIC (Acinetobacter baumannii [1]) is reported as 0.0078 µg/mL, the MIC (Acinetobacter baumannii [2]) is reported as > 32 µg/mL and the MIC (Klebsiella pneumoniae [3]) is reported as 0.0039 µg/mL. The MIC (Escherichia coli [4]) was 4 µg/mL (≈ 3.63 µM), the “fold change (FC)” value (Klebsiella pneumoniae [5]) was “>=8192” and the “fold change (FC)” value (Acinetobacter baumannii [6]) was 4096. The MIC (Staphylococcus aureus [7]) was > 32 µg/mL, the MIC (Enterococcus faecium [8]) was > 32 µg/mL and the MIC (Klebsiella pneumoniae [9]) was 32 µg/mL (≈ 29 µM). The MIC (Pseudomonas aeruginosa [10]) was 4 µg/mL (≈ 3.63 µM) and the MIC (Staphylococcus aureus [11]) was > 32 µg/mL.
With `CCCCCCCC(=O)N[C@H](CCCN)C(=O)N[C@H](C(=O)N[C@@H](CCCN)C(=O)N[C@@H](Cc1ccccc1)C(=O)N[C@@H](CC(C)C)C(=O)N[C@@H](CCCN)C(=O)N[C@H](C(=O)N[C@@H](CC(C)C)C(=O)N[C@@H](CO)C(N)=O)C(C)C)[C@@H](C)CC` the MIC (Acinetobacter baumannii [1]) was 0.0625 µg/mL, the MIC (Acinetobacter baumannii [2]) was 32 µg/mL (≈ 27.6 µM) and the MIC (Klebsiella pneumoniae [3]) was 0.0313 to 0.0625 µg/mL. The MIC (Escherichia coli [4]) was 32 µg/mL (≈ 27.6 µM), the “fold change (FC)” value (Klebsiella pneumoniae [5]) was 1024 - 2048 and the “fold change (FC)” value (Acinetobacter baumannii [6]) was 512 - 1024. For the same compound, the MIC (Staphylococcus aureus [7]) was > 32 µg/mL, the MIC (Enterococcus faecium [8]) was > 32 µg/mL and the MIC (Klebsiella pneumoniae [9]) was > 32 µg/mL. For the same compound, the MIC (Pseudomonas aeruginosa [10]) was 16 µg/mL (≈ 13.8 µM) and the MIC (Staphylococcus aureus [11]) was 32 µg/mL (≈ 27.6 µM).
`CCCCCCC(=O)N[C@@H](CCN)C(=O)N[C@H](C(=O)N[C@@H](CCN)C(=O)N[C@H](Cc1ccccc1)C(=O)N[C@@H](CC(C)C)C(=O)N[C@@H](CCN)C(=O)N[C@H](CC(C)C)C(=O)N[C@@H](CC(C)C)C(=O)N[C@@H](CO)C(N)=O)[C@@H](C)CC` (Heptanoyl-[Dab]I[Dab][dF]L[Dab][dL]LS-NH2) showed an MBC (Acinetobacter baumannii [12]) of 16 µg/mL (≈ 14.3 µM), an MBC (Enterococcus faecium [13]) of 16 µg/mL (≈ 14.3 µM) and an MIC (Acinetobacter baumannii [2]) of 8 to 16 µg/mL (≈ 7.17 to 14.3 µM). The MBC (Staphylococcus aureus [14]) was 16 to 32 µg/mL (≈ 14.3 to 28.7 µM), the MIC (Escherichia coli [4]) was 1 to 4 µg/mL (≈ 0.896 to 3.58 µM) and the MBC (Klebsiella pneumoniae [15]) was 8 µg/mL (≈ 7.17 µM). The MBC (Escherichia coli [16]) was 16 µg/mL (≈ 14.3 µM), the MIC (Escherichia coli [17]) was 16 µg/mL and the MIC (Staphylococcus aureus [18]) was 32 µg/mL. It also gave an MIC (Staphylococcus aureus [7]) of 16 to 32 µg/mL (≈ 14.3 to 28.7 µM), an MIC (Enterococcus faecium [8]) of 8 to 16 µg/mL (≈ 7.17 to 14.3 µM) and an MIC (Klebsiella pneumoniae [9]) of 4 µg/mL (≈ 3.58 µM). It also gave an MIC (Pseudomonas aeruginosa [10]) of 2 to 4 µg/mL (≈ 1.79 to 3.58 µM), an MBC (Pseudomonas aeruginosa [19]) of 8 to 16 µg/mL (≈ 7.17 to 14.3 µM) and an MIC (Staphylococcus aureus [11]) of 16 µg/mL (≈ 14.3 µM). It also gave an MBC (Staphylococcus aureus [20]) of 16 to 32 µg/mL (≈ 14.3 to 28.7 µM).
